Consider nine molecules from ChEMBL document CHEMBL4673223, “Synthesis, Biological, and Structural Explorations of New Zwitterionic Derivatives of 14- O-Methyloxymorphone, as Potent μ/δ Opioid Agonists and Peripherally Selective Antinociceptives” (J Med Chem, 2019).

Structures are written as SMILES. Active and inactive are the calls of the source. The calls are words filed in the database; no cut-off is given here.

The target of test [1] is Delta-type opioid receptor (Homo sapiens) (UniProt P41143). The test is described as follows: Displacement of [3H]diprenorphine from human DOR expressed in CHO cell membranes incubated for 60 mins liquid scintillation counting assay. The settings on record: Cell membrane, filed as agonist. An outline of the steps:
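Membranes from CHO cells expressing human DOR (15–20 μg) in 50 mM Tris-HCl, pH 7.4, were incubated with 0.2 nM [3H]diprenorphine and varied test concentrations for 60 min at 25 °C. Nonspecific binding was set with 1–10 μM unlabeled diprenorphine. Samples were GF/C filtered and scintillation counted.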

The species named for the next test is Rattus norvegicus. The test is described as follows: Selectivity index, ratio of Ki for displacement of [3H][Ile5,6]deltorphin II from delta opioid receptor in rat brain membranes to Ki for displacement of [3H]DAMGO from mu opioid receptor in rat brain membranes. Type of test: cell membranes. An outline of the steps:
(§1)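 Rat brain membranes (cerebella removed; 0.3–0.5 mg protein) in 50 mM Tris-HCl, pH 7.4, were incubated 45 min at 35 °C with 1 nM [3H]DAMGO (MOR) or 0.5 nM [3H][Ile5,6]deltorphin II (DOR) plus varied test concentrations. Nonspecific binding was set with 10 μM naloxone. Samples were GF/C filtered, washed and scintillation counted. Ki was obtained by Cheng–Prusoff; duplicates, 3–4 experiments.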

Test [2] can be described thus: Selectivity index, ratio of Ki for displacement of [3H]U69,593 from kappa opioid receptor in guinea-pig brain membranes to Ki for displacement of [3H]DAMGO from mu opioid receptor in rat brain membranes. Type of test: cell membranes. In a few lines: (§2)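 Guinea-pig brain membranes (0.3–0.5 mg protein) in 50 mM Tris-HCl, pH 7.4, were incubated with 1 nM [3H]U69,593 for 30 min at 30 °C, with 10 μM naloxone defining nonspecific binding. MOR was measured on rat brain membranes with 1 nM [3H]DAMGO for 45 min at 35 °C. Samples were filtered and scintillation counted, and Ki was obtained by Cheng–Prusoff; duplicates, 3–4 experiments.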

The subject of test [3] is Mus musculus. Put plainly: Antinociceptive activity in CD1 mouse assessed as inhibition of the writhing response at 200 ug/kg, sc and co-administered with 1 mg/kg naloxone methiodide and measured after 30 mins post dose by acetic acid-induced writhing assay. It is filed as functional, organism-based. The note with it: dose 200.0 µg/kg. An outline of the steps: (§3)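 Male CD1 mice (30–35 g) received the agonist sc in saline (10 μL/g) together with sc naloxone methiodide 1 mg/kg. At 25 min, 0.6% acetic acid was given ip, and writhes were counted over a 10 min observation period (30 min post-dose). Results were expressed as mean writhes versus saline control and agonist-alone groups; n = 6–7 mice per group; ANOVA with Tukey post hoc.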

The target in test [4] is Kappa-type opioid receptor (Cavia porcellus, UniProt P41144). The test is described as follows: Displacement of [3H]U69,593 from kappa opioid receptor in guinea-pig brain membranes incubated for 30 mins by liquid scintillation counting method. Type of test: cell membranes, Membrane. In a few lines:
as §2

In the next test the target is Mu-type opioid receptor (Rattus norvegicus, UniProt P33535). The test is described as follows: Displacement of [3H]DAMGO from mu opioid receptor in rat brain membranes incubated for 45 mins by liquid scintillation counting method. It is filed as cell membranes, Membrane. In a few lines: as §1
(In general: Displacement assays read how much labelled ligand stays bound in the presence of the test substance.)

Test [5] has as its target Delta-type opioid receptor (Rattus norvegicus, UniProt P33533). Put plainly: Displacement of [3H][Ile5,6]deltorphin II from delta opioid receptor in rat brain membranes incubated for 45 mins by liquid scintillation counting method. Type of test: cell membranes, Membrane. In a few lines: as §1
In test [6] the test system is Mus musculus. Put plainly: Antinociceptive activity in CD1 mouse assessed as inhibition of the writhing response at 50 ug/kg, sc and co-administered with 1 mg/kg naloxone methiodide and measured after 30 mins post dose by acetic acid-induced writhing assay. The note with it: dose 50.0 µg/kg. Type of test: functional, organism-based. An outline of the steps:
as §3
(Writhing tests count abdominal constrictions after an irritant is injected.)

Test [7] has as its system Mus musculus. Put plainly: Antinociceptive activity in sc dosed CD1 mouse assessed as inhibition of the writhing response after 30 mins post dose by acetic acid-induced writhing assay. It is filed as functional. The settings on record: 0.5 h.
For test [8], the target named is Mu-type opioid receptor (Homo sapiens) (UniProt P35372). Put plainly: Agonist activity at human MOR expressed in CHO cell membranes incubated for 60 mins scintillation counting assay relative to DAMGO. The settings on record: Cell membrane, filed as agonist. An outline of the steps:
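CHO-hMOR or CHO-hKOR membranes (5–10 μg) were incubated 60 min at 25 °C in HEPES/MgCl2/NaCl buffer, pH 7.4, with 0.05 nM [35S]GTPγS, 10 μM GDP and varied test concentrations. Nonspecific binding was set with 10 μM GTPγS. Samples were filtered and scintillation counted. % stimulation was taken from concentration–response curves relative to the full agonist (DAMGO for MOR, U69,593 for KOR). Duplicates, 3–4 experiments.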

Broadly, the Ki is the dissociation constant of the complex between target and ligand, obtained from inhibition or displacement. One may read the ED50 as the midpoint of the dose-response relation.

Delta-type opioid receptor (Homo sapiens), sequence (P41143 whole entry): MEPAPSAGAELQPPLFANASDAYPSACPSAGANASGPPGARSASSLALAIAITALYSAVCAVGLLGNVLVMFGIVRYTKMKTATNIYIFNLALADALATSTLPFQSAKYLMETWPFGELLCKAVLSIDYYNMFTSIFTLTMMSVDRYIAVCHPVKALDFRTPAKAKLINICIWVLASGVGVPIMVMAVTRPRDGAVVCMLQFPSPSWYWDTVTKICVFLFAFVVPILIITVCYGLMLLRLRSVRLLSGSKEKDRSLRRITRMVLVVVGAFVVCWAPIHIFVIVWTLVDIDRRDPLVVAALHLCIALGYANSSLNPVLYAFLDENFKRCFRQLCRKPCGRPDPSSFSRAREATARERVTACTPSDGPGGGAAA
Kappa-type opioid receptor, sequence (P41144 whole entry): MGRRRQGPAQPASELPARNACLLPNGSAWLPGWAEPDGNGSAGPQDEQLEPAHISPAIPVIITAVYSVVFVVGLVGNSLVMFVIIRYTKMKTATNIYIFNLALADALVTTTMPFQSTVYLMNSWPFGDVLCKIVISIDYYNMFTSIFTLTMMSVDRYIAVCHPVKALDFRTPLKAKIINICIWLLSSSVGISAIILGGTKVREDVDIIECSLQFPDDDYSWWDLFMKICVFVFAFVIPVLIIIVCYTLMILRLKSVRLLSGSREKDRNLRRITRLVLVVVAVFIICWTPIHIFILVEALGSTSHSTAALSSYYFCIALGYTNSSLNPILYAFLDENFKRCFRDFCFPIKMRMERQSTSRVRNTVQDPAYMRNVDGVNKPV
Delta-type opioid receptor, sequence (P33533 whole entry): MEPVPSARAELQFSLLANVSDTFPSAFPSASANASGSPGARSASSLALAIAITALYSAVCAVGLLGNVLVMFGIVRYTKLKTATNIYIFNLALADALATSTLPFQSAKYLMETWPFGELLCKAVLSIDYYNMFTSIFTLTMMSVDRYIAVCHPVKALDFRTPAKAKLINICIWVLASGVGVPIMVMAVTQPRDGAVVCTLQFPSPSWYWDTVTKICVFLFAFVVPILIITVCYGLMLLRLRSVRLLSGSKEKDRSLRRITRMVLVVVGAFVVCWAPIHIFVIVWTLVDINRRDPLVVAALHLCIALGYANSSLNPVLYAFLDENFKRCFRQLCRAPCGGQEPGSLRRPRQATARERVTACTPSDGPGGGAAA
Mu-type opioid receptor, sequence (P33535 whole entry): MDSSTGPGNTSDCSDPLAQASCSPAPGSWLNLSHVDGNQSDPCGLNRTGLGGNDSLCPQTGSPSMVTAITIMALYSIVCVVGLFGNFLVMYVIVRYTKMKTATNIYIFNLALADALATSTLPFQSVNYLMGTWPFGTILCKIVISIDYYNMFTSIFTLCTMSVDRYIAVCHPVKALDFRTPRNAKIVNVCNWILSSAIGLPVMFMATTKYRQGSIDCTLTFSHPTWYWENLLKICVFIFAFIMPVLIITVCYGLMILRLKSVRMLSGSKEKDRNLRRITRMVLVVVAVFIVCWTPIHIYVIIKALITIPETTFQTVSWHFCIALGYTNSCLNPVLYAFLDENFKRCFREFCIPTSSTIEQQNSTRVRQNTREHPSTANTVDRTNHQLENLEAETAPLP
Mu-type opioid receptor (Homo sapiens), sequence (P35372 whole entry): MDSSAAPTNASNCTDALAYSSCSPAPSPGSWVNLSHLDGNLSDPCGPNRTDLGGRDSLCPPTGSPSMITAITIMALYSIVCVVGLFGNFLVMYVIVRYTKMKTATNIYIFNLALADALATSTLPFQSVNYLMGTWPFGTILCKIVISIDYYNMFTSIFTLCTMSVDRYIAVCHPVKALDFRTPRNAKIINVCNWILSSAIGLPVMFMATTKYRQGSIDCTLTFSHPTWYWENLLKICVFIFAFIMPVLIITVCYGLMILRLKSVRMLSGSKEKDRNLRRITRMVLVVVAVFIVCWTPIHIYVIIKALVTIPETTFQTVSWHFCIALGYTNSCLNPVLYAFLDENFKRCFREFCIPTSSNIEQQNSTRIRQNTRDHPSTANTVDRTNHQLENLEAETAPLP

For the molecule `CO[C@@]12CC[C@@H](N[C@@H](Cc3c[nH]c4ccccc34)C(=O)O)[C@@H]3Oc4c(O)ccc5c4[C@@]31CCN(C)[C@@H]2C5`, in [1], the outcome was Active. Also, the figures for the Ratio Ki (in the test listed under Rattus norvegicus; in test [2]) were 1.8 and 13, respectively. For the same molecule, the result with Mus musculus [3] was inactive.

`CO[C@@]12CC[C@H](N[C@@H](Cc3ccccc3)C(=O)O)[C@@H]3Oc4c(O)ccc5c4[C@@]31CCN(C)[C@@H]2C5`: the inhibitory constant (Ki) worked out at 28.5 nM in test [4] and 0.95 nM on Mu-type opioid receptor. For the same molecule, the outcome in [1] was Active. Besides, the Ratio Ki stood at 3.9 in the test filed under Rattus norvegicus and 30 in test [2].

Take `CO[C@@]12CC[C@@H](N[C@@H](Cc3ccccc3)C(=O)O)[C@@H]3Oc4c(O)ccc5c4[C@@]31CCN(C)[C@@H]2C5`: the inhibitory constant (Ki) is 1.03 nM in test [5], 151 nM in test [4] and 2.58 nM at Mu-type opioid receptor. For the same molecule, in test [1], the result was Active. For the same molecule, the Ratio Ki was 0.4 in the test filed under Rattus norvegicus and 59 in test [2].

In the case of `CO[C@@]12CC[C@@H](N[C@@H](CCCCN)C(=O)O)[C@@H]3Oc4c(O)ccc5c4[C@@]31CCN(C)[C@@H]2C5`, the outcome in test [1] was Active. Further, the Ratio Ki in the test filed under Rattus norvegicus came out at 6.3; in test [2] it was 64. The result with Mus musculus [6] was inactive.

Turning to `CO[C@@]12CC[C@@H](NCC(=O)NCC(=O)O)[C@@H]3Oc4c(O)ccc5c4[C@@]31CCN(C)[C@@H]2C5`, the outcome in test [1] was Active. The Ratio Ki in the test listed under Rattus norvegicus was 1.6; in [2], 44. For the same molecule, the result with Mus musculus [3] was inactive.

Regarding `CO[C@@]12CC[C@H](N[C@@H](C)C(=O)O)[C@@H]3Oc4c(O)ccc5c4[C@@]31CCN(C)[C@@H]2C5`, the ED50 with Mus musculus [7] came out at 0.016 mg/kg. In test [4], this molecule yielded an inhibitory constant (Ki) of 142 nM. In test [1], the result was Active.

As for `CC[C@H](N[C@@H]1CC[C@@]2(OC)[C@H]3Cc4ccc(O)c5c4[C@@]2(CCN3C)[C@H]1O5)C(=O)O`, in test [1], the result was Active. Further, the Activity in test [8] was found to be 83%. Further, the figures for the Ratio Ki (in the test filed under Rattus norvegicus; in [2]) were 0.7 and 110, respectively. Also, the outcome in the test on Mus musculus [6] was inactive.

Take `CO[C@@]12CC[C@@H](N[C@H](C(=O)O)C3CCCCC3)[C@@H]3Oc4c(O)ccc5c4[C@@]31CCN(C)[C@@H]2C5`: the result in [1] was Active. The Ratio Ki is 0.8 in the test listed under Rattus norvegicus and 71 in test [2]. Further, the result in the test on Mus musculus [6] was inactive.

Consider `CO[C@@]12CC[C@@H](N[C@@H](C)C(=O)O)[C@@H]3Oc4c(O)ccc5c4[C@@]31CCN(C)[C@@H]2C5`, for which the values for the Ki in test [5] and in test [4] were 7.71 nM and 63.7 nM, respectively. The outcome in [1] was Active.
